We go through nine compounds from ChEMBL document CHEMBL5230162 (RSC Med Chem, 2023).

Structures are written as SMILES. pKd: −log10 of the molar value. In brackets after ≈: the same amount, converted by molar mass. Activity calls are given as the source filed them. The rule behind the calls is not given here.

Series [1] in a line: Binding affinity to human ASGPR assessed as equilibrium dissociation constant by surface plasmon resonance spectroscopy.
A short description of series [2]: Solubility of the compound in water incubated for 15 mins under shaking conditions by UV spectrophotometry relative to atorvastatin. The note with it: buffer, 0.25 h. The format is physicochemical. The method in brief:
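Excess compound shaken strongly in 1 ml water for 15 min, then filtered or centrifuged. 50 μL of the saturated solution diluted into 1 mL methanol. Absorbance read at 290 nm and concentration taken from standard curves.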

Series [3] is described as follows: Solubility of the compound in water incubated for 15 mins under shaking conditions by UV spectrophotometry. It counts as physicochemical.
The target in series [4] is T1, 3-hydroxy-3-methylglutaryl-coenzyme A reductase (Homo sapiens) (UniProt P04035).
T1 sequence (whole entry): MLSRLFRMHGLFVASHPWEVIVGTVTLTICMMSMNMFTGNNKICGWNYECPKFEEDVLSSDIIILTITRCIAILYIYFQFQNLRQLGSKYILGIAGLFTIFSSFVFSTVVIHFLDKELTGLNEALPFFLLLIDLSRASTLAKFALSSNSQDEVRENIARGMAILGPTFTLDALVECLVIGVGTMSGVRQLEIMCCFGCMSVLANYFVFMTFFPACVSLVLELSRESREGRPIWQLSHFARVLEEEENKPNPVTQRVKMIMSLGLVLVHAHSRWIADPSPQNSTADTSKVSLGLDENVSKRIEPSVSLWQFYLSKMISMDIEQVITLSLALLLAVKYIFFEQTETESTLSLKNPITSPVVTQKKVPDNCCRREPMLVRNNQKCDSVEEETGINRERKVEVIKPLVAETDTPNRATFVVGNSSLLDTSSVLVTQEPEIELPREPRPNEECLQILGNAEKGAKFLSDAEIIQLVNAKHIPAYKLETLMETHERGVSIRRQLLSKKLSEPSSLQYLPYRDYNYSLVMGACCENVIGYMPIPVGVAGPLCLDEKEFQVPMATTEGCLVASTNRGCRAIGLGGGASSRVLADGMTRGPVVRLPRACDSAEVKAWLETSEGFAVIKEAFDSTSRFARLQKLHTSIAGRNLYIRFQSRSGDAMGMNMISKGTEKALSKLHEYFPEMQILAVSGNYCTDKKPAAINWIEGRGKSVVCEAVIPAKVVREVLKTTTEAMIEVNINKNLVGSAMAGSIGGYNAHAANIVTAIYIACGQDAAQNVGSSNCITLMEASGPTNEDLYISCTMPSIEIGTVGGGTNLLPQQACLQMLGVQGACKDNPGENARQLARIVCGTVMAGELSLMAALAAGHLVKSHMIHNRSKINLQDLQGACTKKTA
Briefly: Inhibition of HMG-CoA reductase (unknown origin) in neutral aqueous media. The method in brief: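 HMG-CoA reductase kit assay. Compounds were 0.1 mM working solutions made from 0.01 M DMSO stocks diluted in water; 2 μL of each added per well. NADPH consumption followed as absorbance at 340 nm every 20 s for up to 10 min. Activity calculated from the NADPH extinction coefficient. Run in triplicate.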

The target in series [5] is T1, 3-hydroxy-3-methylglutaryl-coenzyme A reductase (Homo sapiens). Briefly: Inhibition of HMG-CoA reductase (unknown origin) in presence of cathepsin B. The method in brief:
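Compound (40 μM final) incubated for 24 h at 37 °C with recombinant cathepsin B (30 nM final) in 0.1 M sodium acetate pH 3.6, 100 mM NaCl, 1 mM EDTA, 0.6% DMSO. 5 μL of the mixture then tested in the HMG-CoA reductase kit assay: absorbance at 340 nm every 20 s for up to 10 min, in triplicate. Controls: enzyme-only buffer and compound without protease.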

Series [6] is described as follows: Stability of the compound in acetate buffer at pH 5 measured for 24 hrs by HPLC-MS analysis. The format is physicochemical. The note with it: pH 5, 24 h. The method in brief:
(§1)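 Incubated at 37 °C. Aliquots taken at 0, 0.5, 1, 2, 4, 8 and 24 h and quenched in cold methanol, stored at −20 °C, centrifuged, and the supernatant analysed by HPLC-MS.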

Series [7] can be described thus: Stability of the compound in acetate buffer at pH 5 measured after 24 hrs by HPLC-MS analysis. It counts as physicochemical. The note with it: pH 5, 24 h. The method in brief: as §1
Series [8] in a line: Stability of the compound in PBS buffer at pH 7.4 measured after 24 hrs by HPLC-MS analysis. The conditions noted are these: pH 7.4, 24 h. The format is physicochemical. The method in brief:
as §1

In the case of `CC(=O)N[C@@H]1[C@@H](O)[C@@H](O)[C@@H](CO)O[C@@H]1O`, the pKd in series [1] is 5.35.

For the compound `CC(=O)N[C@H]1[C@H](OCCNC(=O)C[C@H](O)C[C@H](O)CCn2c(-c3ccc(F)cc3)c(-c3ccccc3)c(C(=O)Nc3ccccc3)c2C(C)C)O[C@H](CO)[C@H](O)[C@@H]1O`, the “fold change (FC)” value in series [2] was 4. Further, the pKd in series [1] was 7.16. For the same compound, the concentration in solution in series [3] (solubility at 0.25 h) was 430 µM (≈ 346 µg/mL).

As to `CC(=O)N[C@H]1[C@H](OCCn2cc(COC(=O)C[C@H]3C[C@@H](CCn4c(-c5ccc(F)cc5)c(-c5ccccc5)c(C(=O)Nc5ccccc5)c4C(C)C)OC(C)(C)O3)nn2)O[C@H](CO)[C@H](O)[C@@H]1O`, the pKd in series [1] is 9.48. Further, the “inhibition (active/not active)” value in series [4] was “Active”. This compound also returned a solubility at 0.25 h in series [3] of 50 µM (≈ 46.4 µg/mL).

Take `CC(=O)N[C@@H]1[C@@H](O)[C@@H](O)[C@@H](CO)O[C@H]1n1cc(COC(=O)C[C@H]2C[C@@H](CCn3c(-c4ccc(F)cc4)c(-c4ccccc4)c(C(=O)Nc4ccccc4)c3C(C)C)OC(C)(C)O2)nn1`: the pKd in series [1] is 9.82. Moreover, the solubility at 0.25 h in series [3] turned out to be 30 µM (≈ 26.5 µg/mL).

Turning to `CC[C@H](C)C(=O)O[C@H]1C[C@H](O)C=C2C=C[C@H](C)[C@H](CC[C@@H](O)C[C@@H](O)CC(=O)O)[C@H]21`, the inhibition entry in series [5] was “Active”.

`CC(=O)N[C@H]1[C@H](OCCn2cc(COC(=O)C[C@H](O)C[C@H](O)CCn3c(-c4ccc(F)cc4)c(-c4ccccc4)c(C(=O)Nc4ccccc4)c3C(C)C)nn2)O[C@H](CO)[C@H](O)[C@@H]1O`: the negative-log Kd (pKd) in series [1] was 7.10. In series [3], the solubility at 0.25 h is 320 µM (≈ 284 µg/mL). Besides, in series [6], the Stability entry was “Stable”.

In turn, `CC(=O)N[C@H]1[C@H](OCCn2cc(CNC(=O)C[C@H](O)C[C@H](O)CCn3c(-c4ccc(F)cc4)c(-c4ccccc4)c(C(=O)Nc4ccccc4)c3C(C)C)nn2)O[C@H](CO)[C@H](O)[C@@H]1O` had a fold change (FC) in series [2] of 5. Further, the Stability result in series [7] and in series [8] was “Stable” throughout. For the same compound, the inhibition result in series [5] is “Active”. Further, the pKd in series [1] is 6.79. In addition, the “inhibition (active/not active)” value in series [4] is “inactive”. The compound also showed a solubility at 0.25 h in series [3] of 540 µM (≈ 478 µg/mL).

With `CC(=O)N[C@@H]1[C@@H](O)[C@@H](O)[C@@H](CO)O[C@H]1n1cc(CNC(=O)C[C@H](O)C[C@H](O)CCn2c(-c3ccc(F)cc3)c(-c3ccccc3)c(C(=O)Nc3ccccc3)c2C(C)C)nn1`, the fold change (FC) in series [2] is 4. In addition, the Stability entry in series [7] and in series [8] was “Stable” throughout. Further, the inhibition result in series [5] is “Active”. In addition, in series [1], the pKd was 6.95. The “inhibition (active/not active)” value in series [4] was “inactive”. The same compound showed a solubility at 0.25 h in series [3] of 450 µM (≈ 379 µg/mL).

For `CC(=O)N[C@@H]1[C@@H](O)[C@@H](O)[C@@H](CO)O[C@H]1n1cc(COC(=O)C[C@H](O)C[C@H](O)CCn2c(-c3ccc(F)cc3)c(-c3ccccc3)c(C(=O)Nc3ccccc3)c2C(C)C)nn1`, the pKd in series [1] was 7.32. In addition, the “inhibition (active/not active)” value in series [4] is “Active”. The concentration in solution in series [3] (solubility at 0.25 h) was 200 µM (≈ 169 µg/mL). Moreover, the Stability entry in series [6] is recorded as “Stable”.
